# Numbering of substitutions follows the chain as printed.
# How the values were obtained:
# [1] = target: T1, Nonstructural protein 5A (Hepatitis C virus) (UniProt Q5L478); test: Inhibition of NS5A in HCV genotype 4a infected in HuH7 replicon cells assessed as decrease in viral replication after 3 days by RT-PCR method; format: cell-based; conditions: Hepatitis C virus subtype 4a
# T1 sequence (whole entry): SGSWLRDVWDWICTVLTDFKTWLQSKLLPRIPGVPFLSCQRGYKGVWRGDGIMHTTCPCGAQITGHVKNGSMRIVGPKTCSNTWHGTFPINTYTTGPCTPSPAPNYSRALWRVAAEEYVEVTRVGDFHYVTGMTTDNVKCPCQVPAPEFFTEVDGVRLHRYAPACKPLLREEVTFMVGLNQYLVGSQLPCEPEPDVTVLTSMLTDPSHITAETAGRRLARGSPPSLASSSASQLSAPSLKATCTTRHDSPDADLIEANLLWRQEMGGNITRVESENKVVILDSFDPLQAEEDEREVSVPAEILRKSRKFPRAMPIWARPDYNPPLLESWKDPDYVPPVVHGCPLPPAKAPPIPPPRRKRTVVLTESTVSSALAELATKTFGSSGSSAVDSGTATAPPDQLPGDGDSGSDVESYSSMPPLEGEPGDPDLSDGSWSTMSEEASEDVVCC
# [2] = Clearance in Wistar Han rat at 2 mg/kg, iv by LC/MS method; format: ADME, organism-based; conditions: in vivo
# Summary of the method: (§1)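 Male Wistar Han rats, two per group, dosed IV at 2 mg/kg in 60% PEG200. Plasma was obtained by centrifuging the blood, and compound concentrations were measured by LC/MS.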
# [3] = Half life in Wistar Han rat at 2 mg/kg, iv by LC/MS method; format: ADME, organism-based; conditions: in vivo; summary of the method: as §1
# [4] = Cmax in Wistar Han rat at 10 mg/kg, po by LC/MS method; format: ADME, organism-based; parameters: dose 10 mg/kg, route oral; conditions: in vivo
# Summary of the method: (§2)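 Male Wistar Han rats, two per dosing group, dosed orally at 10 mg/kg in 10% TWEEN. Plasma was separated from collected blood by centrifugation and analysed by LC/MS.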
# [5] = target: T1, Nonstructural protein 5A (Hepatitis C virus); test: Inhibition of NS5A in HCV genotype 1b infected in HuH7 replicon cells assessed as decrease in viral replication after 3 days by RT-PCR method; format: cell-based; conditions: Hepatitis C virus subtype 1b
# [6] = Drug level in Wistar Han rat at 10 mg/kg, po measured at 24 hrs by LC/MS method; format: ADME, organism-based; conditions: in vivo, read-out: Drug uptake; summary of the method: as §2
# [7] = target: T1, Nonstructural protein 5A (Hepatitis C virus); test: Inhibition of NS5A in HCV genotype 1a infected in HuH7 replicon cells assessed as decrease in viral replication after 3 days by RT-PCR method; format: cell-based; conditions: Hepatitis C virus subtype 1a
# [8] = target: T1, Nonstructural protein 5A (Hepatitis C virus); test: Inhibition of NS5A L31M mutant in HCV genotype 2b infected in HuH7 replicon cells assessed as decrease in viral replication after 3 days by RT-PCR method; format: cell-based; conditions: Hepatitis C virus subtype 2b
# [9] = target: T1, Nonstructural protein 5A (Hepatitis C virus); test: Inhibition of NS5A in HCV genotype 3a infected in HuH7 replicon cells assessed as decrease in viral replication after 3 days by RT-PCR method; format: cell-based; conditions: Hepatitis C virus subtype 3a
# [10] = Oral bioavailability in Wistar Han rat at 10 mg/kg by LC/MS method; format: ADME, organism-based; conditions: in vivo; summary of the method: as §2
# [11] = system: T2, Nonstructural protein 5A (Hepatitis C virus), Q5L478 [Y93H]; test: Inhibition of NS5A Y93H mutant in HCV genotype 1a infected in HuH7 replicon cells assessed as decrease in viral replication after 3 days by RT-PCR method; format: cell-based; conditions: Hepatitis C virus subtype 1a
# T2 sequence (whole entry): T1 sequence (whole entry) with Y93H
# [12] = target: T1, Nonstructural protein 5A (Hepatitis C virus); test: Inhibition of NS5A L31V mutant in HCV genotype 1a infected in HuH7 replicon cells assessed as decrease in viral replication after 3 days by RT-PCR method; format: cell-based; conditions: Hepatitis C virus subtype 1a
# [13] = AUC in Wistar Han rat at 10 mg/kg, po by LC/MS method; format: ADME, organism-based; conditions: in vivo; summary of the method: as §2
Compound,EC90 [1] [pM],clearance [2] [mL/min/kg],half-life [3] [h],Cmax [4] [nM],EC90 [5] [pM],concentration at 24 h [6] [nM],EC90 [7] [pM],EC90 [8] [pM],EC90 [9] [pM],bioavailability [10] [%],EC90 [11] [pM],EC90 [12] [pM],AUC [13] [µM·h]
COC(=O)N[C@H](C(=O)N1CCC[C@H]1c1ncc(-c2cc(F)c3c(c2)O[C@@H](c2ccc(C4CC4)s2)n2c-3cc3cc(-c4cnc([C@@H]5CCCN5C(=O)[C@@H](NC(=O)OC)C5CC(C)(C)OC(C)(C)C5)[nH]4)ccc32)[nH]1)C(C)C,4,7,7.7,76,2,5,4,73,7,3.1,47,4,0.7
COC(=O)N[C@H](C(=O)N1CCC[C@H]1c1ncc(-c2cc(F)c3c(c2)O[C@@H](c2ccc4c(c2)O[C@@H](C)CC4)n2c-3cc3cc(-c4cnc([C@@H]5CCCN5C(=O)[C@@H](NC(=O)OC)[C@@H]5CCOC(C)(C)C5)[nH]4)ccc32)[nH]1)C(C)C,8,–,–,–,7,–,5,102,8,–,348,5,–
COC(=O)N[C@H](C(=O)N1CCC[C@H]1c1ncc(-c2cc(F)c3c(c2)O[C@@H](c2ccc(C4CC4)s2)n2c-3cc3cc(-c4cnc([C@@H]5CCCN5C(=O)[C@@H](NC(=O)OC)[C@H]5CCOC(C)(C)C5)[nH]4)ccc32)[nH]1)C(C)C,7,11,5.2,25,7,1,4,27,9,1.6,18,2,0.24
COC(=O)N[C@H](C(=O)N1CCC[C@H]1c1ncc(-c2cc(F)c3c(c2)O[C@@H](c2ccc4c(c2)OCCC4)n2c-3cc3cc(-c4cnc([C@@H]5CCCN5C(=O)[C@@H](NC(=O)OC)[C@@H]5CCOC(C)(C)C5)[nH]4)ccc32)[nH]1)C(C)C,5,25,3.8,10,5,1,3,17,7,1.2,48,4,0.08
CCc1ncc([C@@H]2Oc3cc(-c4cnc([C@@H]5CCCN5C(=O)[C@@H](NC(=O)OC)C(C)C)[nH]4)cc(F)c3-c3cc4cc(-c5cnc([C@@H]6CCCN6C(=O)[C@@H](NC(=O)OC)[C@@H]6CCOC(C)(C)C6)[nH]5)ccc4n32)s1,4,29,5.3,10,5,1,6,41,6,0.8,17,5,0.05
CC[C@@H]1CC([C@H](NC(=O)OC)C(=O)N2CCC[C@H]2c2ncc(-c3ccc4c(c3)cc3n4[C@H](c4ccc(C5CC5)s4)Oc4cc(-c5cnc([C@@H]6CCCN6C(=O)[C@@H](NC(=O)OC)C(C)C)[nH]5)cc(F)c4-3)[nH]2)C[C@H](CC)O1 (stereo partly specified),–,–,–,–,–,–,17,2700,62,–,642,–,–
COC(=O)N[C@H](C(=O)N1CCC[C@H]1c1ncc(-c2cc(F)c3c(c2)O[C@@H](c2cc4c(s2)CCC4)n2c-3cc3cc(-c4cnc([C@@H]5CCCN5C(=O)[C@@H](NC(=O)OC)[C@@H]5CCOC(C)(C)C5)[nH]4)ccc32)[nH]1)C(C)C,6,9,4.3,290,6,6,5,43,9,10.2,117,6,1.9
CCc1ccc([C@@H]2Oc3cc(-c4cnc([C@@H]5CCCN5C(=O)[C@@H](NC(=O)OC)[C@@H]5CCOC(C)(C)C5)[nH]4)cc(F)c3-c3cc4cc(-c5cnc([C@@H]6CCCN6C(=O)[C@@H](NC(=O)OC)C(C)C)[nH]5)ccc4n32)s1,106,9,5.9,20,67,2,33,349,82,1.2,155,46,0.23
COC(=O)N[C@H](C(=O)N1CCC[C@H]1c1ncc(-c2ccc3c(c2)cc2n3[C@H](c3ccc4c(c3)OCCN4C)Oc3cc(-c4cnc([C@@H]5CCCN5C(=O)[C@@H](NC(=O)OC)C5CCOCC5)[nH]4)cc(F)c3-2)[nH]1)C(C)C,9,13,3.8,16,7,1,71,54,17,0.8,73,–,0.1
CCCc1ccc([C@@H]2Oc3cc(-c4cnc([C@@H]5CCCN5C(=O)[C@@H](NC(=O)OC)C(C)C)[nH]4)cc(F)c3-c3cc4cc(-c5cnc([C@@H]6CCCN6C(=O)[C@@H](NC(=O)OC)[C@@H]6CCOC(C)(C)C6)[nH]5)ccc4n32)s1,11,–,–,–,9,–,10,84,16,–,78,6,–
COC(=O)N[C@H](C(=O)N1CCC[C@H]1c1ncc(-c2cc(F)c3c(c2)O[C@@H](c2cnc(C(C)C)s2)n2c-3cc3cc(-c4cnc([C@@H]5CCCN5C(=O)[C@@H](NC(=O)OC)[C@@H]5CCOC(C)(C)C5)[nH]4)ccc32)[nH]1)C(C)C,7,–,–,–,6,–,6,19,38,–,329,4,–
COC(=O)N[C@H](C(=O)N1CCC[C@H]1c1ncc(-c2cc(F)c3c(c2)O[C@@H](c2ccc(C(C)C)s2)n2c-3cc3cc(-c4cnc([C@@H]5CCCN5C(=O)[C@@H](NC(=O)OC)[C@@H]5CCOC(C)(C)C5)[nH]4)ccc32)[nH]1)C(C)C,6,5,9.6,100,5,4,4,38,6,2.7,36,4,0.8
COC(=O)N[C@H](C(=O)N1CCC[C@H]1c1ncc(-c2ccc3c(c2)cc2n3[C@H](c3ccc4c(c3)OCCC4)Oc3cc(-c4cnc([C@@H]5CCCN5C(=O)[C@@H](NC(=O)OC)C5CCOCC5)[nH]4)cc(F)c3-2)[nH]1)C(C)C,2,19,1.9,10,3,–,2,5,3,0.5,8,1,0.05
COC(=O)N[C@H](C(=O)N1CCC[C@H]1c1ncc(-c2cc(F)c3c(c2)O[C@@H](c2nc4c(s2)CCC4)n2c-3cc3cc(-c4cnc([C@@H]5CCCN5C(=O)[C@@H](NC(=O)OC)[C@@H]5CCOC(C)(C)C5)[nH]4)ccc32)[nH]1)C(C)C,7,–,–,–,4,–,5,174,13,–,590,–,–
